Values joined by “and” are separate entries in the source; they are usually repeats but may differ in a detail not shown here. Identical values can stand only once. Each block holds one compound with its values, some of them ahead of it.
How the values were obtained:
[1] = humans, cited from earlier work
[2] = used for total active concentration; cited from earlier work
[3] = system: BTK; conditions: cited from earlier work
[4] = system: R/R CLL/SLL; experiment: Exposure-efficacy; type: in vivo, human; conditions: for relationship between exposures and efficacy endpoints (BOR and SPD): Chinese patients with R/R CLL/SLL (n = 60), 100 mg BID
Procedure, shortened: (§1)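 Chinese pivotal phase 1/2 study (MCL n = 34; CLL n = 60). Per-patient acalabrutinib, ACP-5862 and total active moiety AUC_24h,ss and C_max,ss were taken from pop-PK post hoc estimates. Total active moiety was adjusted for BTK potency and protein binding. Best overall response was assessed by an independent review committee: CR/PR/SD/PD for MCL, PR/PRL/SD for CLL/SLL. SPD change from baseline was also scored. Analysis was graphical plus logistic regression.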

[5] = Population pharmacokinetic; type: in vivo, human; conditions: for geometric mean AUC24h,ss higher in Chinese patients than in White patients / geometric mean C max,ss higher in Chinese patients than in White patients: 100 mg BID, empirical Bayes estimates, Chinese n = 105, White n = 512
Procedure, shortened: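 Pooled plasma acalabrutinib/ACP-5862 data from 14 trials, with China study intensive and sparse schedules, were fitted to the existing model. Parent: two-compartment, five transit compartments. Metabolite: two-compartment, formation fixed at 0.4 CL/F. BOV was on MTT and F1; BSV on clearances and volumes. Race (East Asian vs non-East Asian), PPI, ECOG and health status were tested as proportional shifts. Estimation used NONMEM SAEM/IMP, with BLQ handled by M3.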

[6] = system: R/R MCL; experiment: Exposure-efficacy; type: in vivo, human; conditions: for relationship between exposures and efficacy endpoints (BOR and SPD): Chinese patients with R/R MCL (n = 34), 100 mg BID
Procedure, shortened: as §1

[7] = Exposure-safety; type: in vivo, human
Procedure, shortened: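 Pooled seven studies (six global plus China; n = 476). Endpoints were incidence of grade ≥2 AEs, grade ≥3 AEs, and grade ≥2 AEs of clinical interest occurring in ≥5% of patients (MedDRA v21.1). Post hoc pop-PK steady-state exposures (acalabrutinib AUC_24h,ss primary) were related to AE incidence by graphical plots and logistic regression with 95% CI. Analysis was run for the global and Chinese populations.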

[8] = system: BTK; conditions: 100 mg BID, clinical pharmacodynamic data; cited from earlier work
[9] = radio-labelled dose, humans; cited from earlier work
[10] = type: in vivo, human; conditions: noncompartmental analysis, patients with intensive PK sampling
[11] = cited from earlier work
[12] = system: breast cancer‐resistance protein (BCRP); conditions: cited from earlier work
[13] = system: CYP3A enzymes; conditions: cited from earlier work
[14] = cited from earlier work; remark: listed apart in the source
[15] = at a 400 mg daily dose; cited from earlier work
[16] = Chinese R/R CLL/SLL, n = 60, 100 mg BID
[17] = Chinese R/R MCL, n = 34, 100 mg BID

- geometric mean AUC24h,ss higher in Chinese patients than in White patients [5]: 28%
- geometric mean C max,ss higher in Chinese patients than in White patients [5]: 28%
- CLM/F, apparent clearance of metabolite, estimate (RSE %) ([5]; final model fixed effect): 21.5 (0.6) L/h
- QM/F, apparent intercompartmental clearance for metabolite, estimate (RSE %) ([5]; final model fixed effect): 21.1 (2.9) L/h
- VcM/F, apparent volume of the central compartment for metabolite, estimate (RSE %) ([5]; final model fixed effect): 24.3 (1.7) L
- VpM/F, apparent volume of the peripheral compartment for metabolite, estimate (RSE %) ([5]; final model fixed effect): 90.9 (1.3) L
- BSV CLM/F, estimate (RSE %) ([5]; random effect): 13.2 (18.7) L/h
- BSV QM/F, estimate (RSE %) ([5]; random effect): 62.4 (13.8) L/h
- BSV VcM/F, estimate (RSE %) ([5]; random effect): 37.4 (13.7) L
- BSV VpM/F, estimate (RSE %) ([5]; random effect): 29.3 (18.8) L
Structure (SMILES): CC#CC(=O)NCCCC(=O)c1nc(-c2ccc(C(=O)Nc3ccccn3)cc2)c2c(N)nccn12 [ACP‐5862]
- mean terminal half‐life [1]: 6.6 h
- free fraction (fu) [2]: 0.013
- potency for BTK inhibition compared with acalabrutinib [3]: approximately 0.5 fold
- relationship between exposures and efficacy endpoints (BOR and SPD) [4]: flat relationships
- relationship between exposures and efficacy endpoints (BOR and SPD) [6]: flat relationships

Structure (SMILES): CC#CC(=O)N1CCC[C@H]1c1nc(-c2ccc(C(=O)Nc3ccccn3)cc2)c2c(N)nccn12 [acalabrutinib]
- relationship of acalabrutinib AUC24h,ss with grade ≥2 or ≥3 adverse events ([7]; both Chinese patients and the overall population, 100–400 mg daily doses): flat relationship
- relationship between acalabrutinib AUC24h,ss and grade ≥3 AEs ([7]; overall population, 100 mg BID): flat relationship
- relationship between acalabrutinib AUC24h,ss and grade ≥2 and grade ≥3 AEs ([7]; overall population, logistic regression, daily doses 100 to 400 mg): no statistically significant relationship
- median time to peak plasma concentration (T max) ([1]; after oral administration): 0.75 h
- absolute bioavailability [1]: 25%
- mean steady‐state volume of distribution (Vss) [1]: approximately 34 L
- mean terminal half‐life [1]: 1.4 h
- BTK occupancy over 24 h [8]: maximal
- dose excreted as unchanged acalabrutinib in urine and faeces [9]: less than 2%
- dose recovered in the faeces [9]: 84%
- dose recovered in the urine [9]: 12%
- AUC higher in Chinese participants than in White patients [10]: 48%
- best overall response PR, number of patients [4, 16]: 50
- best overall response PRL, number of patients [4, 16]: 2
- best overall response SD, number of patients [4, 16]: 6
- relationship between exposures and efficacy endpoints (BOR and SPD) [4]: flat relationships
- geometric mean AUC24h,ss higher in Chinese patients than in White patients [5]: 28%
- geometric mean C max,ss higher in Chinese patients than in White patients [5]: 28%
- CL/F higher in healthy participants than in patients with B‐cell malignancies ([5]; covariate analysis): 64.5%
- Vp/F lower in healthy participants than in patients with B‐cell malignancies ([5]; covariate analysis): 42.4%
- decrease in CL/F, ECOG performance status ≥2 compared with ECOG ≤1 ([5]; covariate analysis): 12.8%
- reduction of F1 by PPIs ([5]; covariate analysis): 30.7%
- CL/F, apparent clearance of parent drug, estimate (RSE %) ([5]; final model fixed effect): 130.3 (0.4) L/h
- Ka, first‐order absorption rate constant, estimate (RSE %) ([5]; final model fixed effect): 1.4 (6.6) h^−1
- MTT, mean transit time, estimate (RSE %) ([5]; final model fixed effect): 0.4 (5) h
- Q/F, apparent intercompartmental clearance for parent drug, estimate (RSE %) ([5]; final model fixed effect): 19.5 (1.3) L/h
- Vc/F, apparent volume of the central compartment for parent drug, estimate (RSE %) ([5]; final model fixed effect): 28.8 (4.5) L
- Vp/F, apparent volume of the peripheral compartment for parent drug, estimate (RSE %) ([5]; final model fixed effect): 105.6 (0.7) L
- F higher in East Asian compared with non‐East Asian individuals ([5]; race covariate): 23% and ~ 23%
- Vp/F lower in East Asian compared with non‐East Asian individuals ([5]; race covariate): 38%
- BOV F1, between‐occasion variability, estimate (RSE %) ([5]; random effect): 52.9 (1.7)
- BOV MTT, between‐occasion variability, estimate (RSE %) ([5]; random effect): 125 (2.2) h
- BSV CL/F, between‐subject variability, estimate (RSE %) ([5]; random effect): 23.2 (5.6) L/h
- BSV Vc/F, estimate (RSE %) ([5]; random effect): 306 (6.3) L
- BSV Vp/F, estimate (RSE %) ([5]; random effect): 35.9 (6.9) L
- CL/F_ECOG2+, covariate effect of ECOG on CL/F, estimate (RSE %) ([5]; relative change (1 + estimate)): −0.128 (43.9)
- CL/F_HEALTHGP, covariate effect of healthy individuals on CL/F, estimate (RSE %) ([5]; relative change (1 + estimate)): 0.645 (17.1)
- Vp/F_HEALTHGP, covariate effect of healthy individuals on Vp/F, estimate (RSE %) ([5]; relative change (1 + estimate)): −0.424 (5.9)
- incidence of atrial fibrillation and haemorrhage compared with ibrutinib [11]: lower incidence
- BCRP substrate status [12]: substrate
- metabolism by CYP3A enzymes into ACP‐5862 [13]: predominantly metabolized
- solubility, pH dependence [14]: solubility decreasing with increasing pH
- maximum tolerated dose [15]: not observed
- best overall response CR, number of patients [6, 17]: 12
- best overall response PD, number of patients [6, 17]: 4
- best overall response PR, number of patients [6, 17]: 16
- best overall response SD, number of patients [6, 17]: 1
- relationship between exposures and efficacy endpoints (BOR and SPD) [6]: flat relationships

— article PMC12199099 (British Journal of Clinical Pharmacology, 2025)
